Results reported in ChEMBL document CHEMBL1649412, “Discovery and SAR of 5-(3-chlorophenylamino)benzo[c][2,6]naphthyridine-8-carboxylic acid (CX-4945), the first clinical stage inhibitor of protein kinase CK2 for the treatment of cancer” (J Med Chem, 2011).
pIC50: −log10 of the molar value.

Assays:
LNCaP = experiment: Antiproliferative activity against human LNCAP cells after 4 days by alamar blue assay; format: functional, cell-based; conditions: 96 h
BXPC-3 = experiment: Antiproliferative activity against human BxPC3 cells after 4 days by alamar blue assay; format: functional, cell-based; conditions: BXPC-3, 96 h
A549 = experiment: Antiproliferative activity against human A549 cells after 4 days by alamar blue assay; format: functional, cell-based; conditions: A549, 96 h
[1] = Antiproliferative activity against human H1299 cells after 4 days by alamar blue assay; format: functional, cell-based; conditions: NCI-H1299, 96 h
K562 = experiment: Antiproliferative activity against human K562 cells after 4 days by alamar blue assay; format: functional, cell-based; conditions: K562, 96 h
MCF7 = experiment: Antiproliferative activity against human MCF7 cells after 4 days by alamar blue assay; format: functional, cell-based; conditions: MCF7, 96 h
A-375 = experiment: Antiproliferative activity against human A375 cells after 4 days by alamar blue assay; format: functional, cell-based; conditions: A-375, 96 h
Cytochrome P450 1A2 = Cytochrome P450 1A2 (Homo sapiens, UniProt P05177); experiment: Inhibition of CYP1A2; format: ADME
Cytochrome P450 2C9 = Cytochrome P450 2C9 (Homo sapiens, UniProt P11712); experiment: Inhibition of CYP2C9; format: ADME
Cytochrome P450 2C19 = Cytochrome P450 2C19 (Homo sapiens, UniProt P33261); experiment: Inhibition of CYP2C19; format: ADME
Cytochrome P450 2D6 = Cytochrome P450 2D6 (Homo sapiens, UniProt P10635); experiment: Inhibition of CYP2D6; format: ADME
Cytochrome P450 3A4 = Cytochrome P450 3A4 (Homo sapiens, UniProt P08684); experiment: Inhibition of CYP3A4; format: ADME
[2] = target: Voltage-gated inwardly rectifying potassium channel KCNH2 (Homo sapiens, UniProt Q12809); experiment: Inhibition of human ERG at 0.1 to 10 uM by patch clamp technique
[3] = Clearance in ICR mouse at 5 mg/kg, iv and […] mg/kg, po by LC-MS/MS analysis; format: ADME, organism-based; conditions: in vivo
[4] = Elimination half life in ICR mouse at 5 mg/kg, iv and 25 mg/kg, po by LC-MS/MS analysis; format: ADME, organism-based; conditions: in vivo
[5] = AUC in ICR mouse at 25 mg/kg, po by LC-MS/MS analysis; format: ADME, organism-based; set-up: dose 25 mg/kg, route oral; conditions: plasma
Method in brief: (§1)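 Single iv and po doses to overnight-fasted ICR mice, SD rats and beagle dogs; sodium salt in 25 mM sodium phosphate buffer (rodents), sodium-salt powder in capsules (dogs po). Three animals per route per species (four for one). Serial blood sampling to 24 h (mouse, dog) or 48 h (rat); plasma by LC-MS/MS; parameters by noncompartmental analysis.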

[6] = Oral bioavailability in ICR mouse at 25 mg/kg by LC-MS/MS analysis; format: ADME, organism-based; conditions: in vivo; method in brief: as §1
[7] = Clearance in Sprague-Dawley rat at 5.2 mg/kg, iv and 10.5 mg/kg, po by LC-MS/MS analysis; format: ADME, organism-based; conditions: in vivo; method in brief: as §1
[8] = Elimination half life in Sprague-Dawley rat at 5.2 mg/kg, iv and 10.5 mg/kg, po by LC-MS/MS analysis; format: ADME, organism-based; conditions: in vivo
Method in brief: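 Overnight-fasted SD rats, 3 per route, single iv or oral dose of sodium salt in 25 mM sodium phosphate buffer. Blood was drawn at 0.08–48 h (iv) or 0.25–48 h (po). Plasma was stored at −80 °C, measured by LC-MS/MS, and analysed noncompartmentally.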

[9] = AUC in Sprague-Dawley rat at 10.5 mg/kg, po by LC-MS/MS analysis; format: ADME, organism-based; set-up: dose 10.5 mg/kg, route oral; conditions: plasma; method in brief: as §1
[10] = Oral bioavailability in Sprague-Dawley rat at 10.5 mg/kg, po by LC-MS/MS analysis; format: ADME, organism-based; conditions: in vivo; method in brief: as §1
[11] = Clearance in Beagle dog at 1.9 mg/kg, iv and […] mg/kg, po by LC-MS/MS analysis; format: ADME, organism-based, Canis lupus familiaris; conditions: in vivo
[12] = Elimination half life in Beagle dog at 1.9 mg/kg, iv and 8.2 mg/kg, po by LC-MS/MS analysis; format: ADME, organism-based, Canis lupus familiaris; conditions: in vivo
Method in brief: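 Overnight-fasted beagle dogs, 3 per route, single iv or oral dose. The iv dose was 25n sodium salt in 25 mM sodium phosphate buffer; the oral dose was sodium salt in filled capsules. Blood was drawn at 0.08–24 h (iv) or 0.25–24 h (po). Plasma was stored at −80 °C, measured by LC-MS/MS, and analysed noncompartmentally.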

[13] = AUC in Beagle dog at 8.2 mg/kg, po by LC-MS/MS analysis; format: ADME, organism-based, Canis lupus familiaris; set-up: dose 8.2 mg/kg, route oral; conditions: plasma; method in brief: as §1
[14] = Oral bioavailability in Beagle dog at 8.2 mg/kg by LC-MS/MS analysis; format: ADME, organism-based, Canis lupus familiaris; conditions: in vivo; method in brief: as §1
PC-3 [15] = experiment: Antitumor activity against human PC3 cells xenografted in athymic mouse assessed as tumor growth inhibition at 25 mg/kg, po BID; format: functional; conditions: read-out: TGI
PC-3 [16] = experiment: Antitumor activity against human PC3 cells xenografted in athymic mouse assessed as tumor growth inhibition at 50 mg/kg, po BID; format: functional; conditions: read-out: TGI
PC-3 [17] = experiment: Antitumor activity against human PC3 cells xenografted in athymic mouse assessed as tumor growth inhibition at 75 mg/kg, po BID; format: functional; conditions: read-out: TGI
Mus musculus = experiment: Toxicity in athymic mouse xenografted with human PC3 assessed as change in body weight at 25 to 75 mg/kg, po BID; format: organism-based; set-up: dose 25-75 mg/kg, route oral; conditions: in vivo
Method in brief: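 PC3 cells injected subcutaneously into right hind flank of nude mice; at 150-200 mm3 randomized, 10 per group. Sodium salt in 25 mM NaH2PO4 buffer given by oral gavage twice daily at 25, 50 and 75 mg/kg; body weights measured twice weekly versus vehicle-treated controls.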

PC-3 [18] = experiment: cells; conditions: Homo sapiens, PC-3, 96 h
MIA PaCa-2 = experiment: cells; conditions: Homo sapiens, MIA PaCa-2, 96 h
Jurkat = experiment: cells; conditions: Homo sapiens, 96 h
cells = conditions: Homo sapiens, Hs-578T, 96 h
HCT-116 = experiment: cells; conditions: Homo sapiens, HCT-116, 96 h

Sequence of Cytochrome P450 1A2 (P05177 whole entry): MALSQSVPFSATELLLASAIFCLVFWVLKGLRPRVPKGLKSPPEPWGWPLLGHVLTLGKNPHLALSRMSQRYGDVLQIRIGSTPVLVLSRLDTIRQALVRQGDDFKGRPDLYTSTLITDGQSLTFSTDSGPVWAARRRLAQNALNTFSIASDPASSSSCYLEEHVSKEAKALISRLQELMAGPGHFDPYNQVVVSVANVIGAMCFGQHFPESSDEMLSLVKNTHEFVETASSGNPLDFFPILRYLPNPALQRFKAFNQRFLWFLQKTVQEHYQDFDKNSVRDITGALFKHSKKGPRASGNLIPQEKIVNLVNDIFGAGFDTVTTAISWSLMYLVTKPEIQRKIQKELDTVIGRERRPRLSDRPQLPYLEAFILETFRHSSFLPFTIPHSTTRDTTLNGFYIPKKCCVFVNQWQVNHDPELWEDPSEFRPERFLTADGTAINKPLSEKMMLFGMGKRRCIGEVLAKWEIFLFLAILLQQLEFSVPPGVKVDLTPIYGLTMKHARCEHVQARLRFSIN
Sequence of Cytochrome P450 2C9 (P11712 whole entry): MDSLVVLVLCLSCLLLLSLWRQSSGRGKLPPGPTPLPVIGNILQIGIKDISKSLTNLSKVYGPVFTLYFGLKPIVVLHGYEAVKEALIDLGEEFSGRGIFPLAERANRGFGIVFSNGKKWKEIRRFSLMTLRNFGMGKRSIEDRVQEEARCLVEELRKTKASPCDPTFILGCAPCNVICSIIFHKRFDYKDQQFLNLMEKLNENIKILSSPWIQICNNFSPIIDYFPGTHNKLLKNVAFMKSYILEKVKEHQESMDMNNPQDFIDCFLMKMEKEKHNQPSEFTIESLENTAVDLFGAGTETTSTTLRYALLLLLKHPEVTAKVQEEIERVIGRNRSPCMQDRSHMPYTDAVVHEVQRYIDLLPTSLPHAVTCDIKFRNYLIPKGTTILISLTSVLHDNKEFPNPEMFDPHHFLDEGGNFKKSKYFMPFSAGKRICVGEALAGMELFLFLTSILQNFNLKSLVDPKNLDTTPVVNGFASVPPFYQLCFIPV
Sequence of Cytochrome P450 3A4 (P08684 whole entry): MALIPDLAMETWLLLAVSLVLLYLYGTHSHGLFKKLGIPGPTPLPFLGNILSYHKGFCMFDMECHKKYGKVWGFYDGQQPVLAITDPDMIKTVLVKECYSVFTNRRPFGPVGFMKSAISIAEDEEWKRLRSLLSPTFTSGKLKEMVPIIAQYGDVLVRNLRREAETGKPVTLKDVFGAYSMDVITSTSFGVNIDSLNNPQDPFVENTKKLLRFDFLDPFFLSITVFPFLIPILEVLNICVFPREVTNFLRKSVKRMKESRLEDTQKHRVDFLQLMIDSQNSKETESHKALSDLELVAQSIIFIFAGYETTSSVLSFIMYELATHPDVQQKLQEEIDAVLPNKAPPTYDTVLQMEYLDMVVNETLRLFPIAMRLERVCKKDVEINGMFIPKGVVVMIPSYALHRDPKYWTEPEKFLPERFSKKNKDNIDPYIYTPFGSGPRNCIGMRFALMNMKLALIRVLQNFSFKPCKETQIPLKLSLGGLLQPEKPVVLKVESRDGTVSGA
Sequence of Cytochrome P450 2C19 (P33261 whole entry): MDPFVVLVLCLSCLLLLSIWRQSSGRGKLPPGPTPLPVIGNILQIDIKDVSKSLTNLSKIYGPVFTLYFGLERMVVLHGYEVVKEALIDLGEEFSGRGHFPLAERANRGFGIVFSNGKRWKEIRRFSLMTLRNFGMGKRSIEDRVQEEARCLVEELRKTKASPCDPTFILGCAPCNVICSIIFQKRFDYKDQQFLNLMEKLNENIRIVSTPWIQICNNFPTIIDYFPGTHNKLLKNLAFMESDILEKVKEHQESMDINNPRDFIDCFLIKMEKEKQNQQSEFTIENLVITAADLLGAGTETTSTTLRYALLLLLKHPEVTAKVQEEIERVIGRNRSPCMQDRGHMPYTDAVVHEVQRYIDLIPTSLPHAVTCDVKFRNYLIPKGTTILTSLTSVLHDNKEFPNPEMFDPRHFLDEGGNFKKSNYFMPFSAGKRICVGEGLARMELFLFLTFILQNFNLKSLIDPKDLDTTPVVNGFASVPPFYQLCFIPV
Sequence of Cytochrome P450 2D6 (P10635 whole entry): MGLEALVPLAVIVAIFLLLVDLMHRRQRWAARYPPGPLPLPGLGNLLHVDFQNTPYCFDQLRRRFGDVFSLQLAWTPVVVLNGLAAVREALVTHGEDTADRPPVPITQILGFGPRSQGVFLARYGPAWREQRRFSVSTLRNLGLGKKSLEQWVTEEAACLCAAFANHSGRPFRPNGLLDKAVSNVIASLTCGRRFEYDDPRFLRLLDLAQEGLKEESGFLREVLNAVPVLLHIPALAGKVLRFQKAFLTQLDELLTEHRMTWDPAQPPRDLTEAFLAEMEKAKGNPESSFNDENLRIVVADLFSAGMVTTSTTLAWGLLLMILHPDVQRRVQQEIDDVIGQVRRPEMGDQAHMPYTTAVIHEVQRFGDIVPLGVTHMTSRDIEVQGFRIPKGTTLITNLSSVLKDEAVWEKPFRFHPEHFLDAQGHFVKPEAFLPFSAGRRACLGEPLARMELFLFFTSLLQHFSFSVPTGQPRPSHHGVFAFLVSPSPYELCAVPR
Sequence of Voltage-gated inwardly rectifying potassium channel KCNH2 (Q12809 whole entry): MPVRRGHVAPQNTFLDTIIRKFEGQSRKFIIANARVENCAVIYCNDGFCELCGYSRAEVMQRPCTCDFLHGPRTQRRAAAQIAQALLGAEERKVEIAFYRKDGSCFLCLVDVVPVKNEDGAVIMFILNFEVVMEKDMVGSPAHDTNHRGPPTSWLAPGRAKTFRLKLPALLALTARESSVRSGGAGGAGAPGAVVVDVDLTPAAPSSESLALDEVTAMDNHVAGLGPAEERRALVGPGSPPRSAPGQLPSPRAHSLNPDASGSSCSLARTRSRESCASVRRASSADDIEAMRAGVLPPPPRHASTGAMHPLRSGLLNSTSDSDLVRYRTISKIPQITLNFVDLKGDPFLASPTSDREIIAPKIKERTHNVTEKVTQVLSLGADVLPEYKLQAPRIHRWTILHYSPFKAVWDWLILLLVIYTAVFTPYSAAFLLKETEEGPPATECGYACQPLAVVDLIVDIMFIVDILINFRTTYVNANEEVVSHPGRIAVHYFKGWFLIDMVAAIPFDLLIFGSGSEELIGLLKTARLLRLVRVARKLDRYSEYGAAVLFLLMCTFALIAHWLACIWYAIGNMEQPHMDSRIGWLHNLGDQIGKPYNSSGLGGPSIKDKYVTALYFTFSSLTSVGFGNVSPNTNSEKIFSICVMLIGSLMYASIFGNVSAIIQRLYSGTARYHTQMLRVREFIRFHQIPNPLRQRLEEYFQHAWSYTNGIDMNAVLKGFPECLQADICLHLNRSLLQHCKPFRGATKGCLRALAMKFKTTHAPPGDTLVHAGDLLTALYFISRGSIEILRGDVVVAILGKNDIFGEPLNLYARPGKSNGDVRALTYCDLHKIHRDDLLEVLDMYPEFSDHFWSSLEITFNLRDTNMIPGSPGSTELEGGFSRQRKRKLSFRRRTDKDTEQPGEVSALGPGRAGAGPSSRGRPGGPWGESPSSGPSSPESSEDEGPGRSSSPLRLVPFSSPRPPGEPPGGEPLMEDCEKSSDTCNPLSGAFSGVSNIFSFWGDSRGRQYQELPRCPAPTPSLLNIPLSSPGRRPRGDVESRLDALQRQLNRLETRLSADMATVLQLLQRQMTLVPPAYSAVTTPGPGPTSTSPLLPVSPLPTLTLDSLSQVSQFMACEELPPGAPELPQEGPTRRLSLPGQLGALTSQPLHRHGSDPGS

What does the source list for `O=C(O)c1ccc2c(c1)nc(Nc1cccc(Cl)c1)c1ccncc12` [SILMITASERTIB]?
pIC50 (LNCaP): 5.33; pIC50 (BXPC-3): 5.36; pIC50 (A549): 5.52; pIC50 [1]: 5.62; pIC50 (K562): 5.28; pIC50 (MCF7): 5.05; pIC50 (A-375): 5.41; inhibition (INH) (Cytochrome P450 1A2): Not Active; inhibition (INH) (Cytochrome P450 2C9): Not Active; inhibition (INH) (Cytochrome P450 2C19): Not Active; inhibition (INH) (Cytochrome P450 2D6): Not Active; inhibition (INH) (Cytochrome P450 3A4): Not Active; inhibition (INH) [2]: < 10%; clearance [3]: 41.7 mL/min/kg; half-life [4]: 5 h; AUC [5]: 2010 ng·h/mL; bioavailability [6]: 20%; clearance [7]: 1.67 mL/min/kg; half-life [8]: 11.6 h; AUC [9]: 42300 ng·h/mL; bioavailability [10]: 48%; clearance [11]: 11.7 mL/min/kg; half-life [12]: 8.3 h; AUC [13]: 5650 ng·h/mL; bioavailability [14]: 51%; inhibition in vivo at 25 mg/kg (PC-3 [15]): 19%; inhibition in vivo at 50 mg/kg (PC-3 [16]): 40%; inhibition in vivo at 75 mg/kg (PC-3 [17]): 86%; Activity (Mus musculus): Non-toxic; pIC50 (PC-3 [18]): 5.68; pIC50 (MIA PaCa-2): 5.96; pIC50 (Jurkat): 5.60; pIC50 (cells): 4.88; pIC50 (HCT-116): 5.66
